Reference: ChEMBL document CHEMBL1124366, “Synthesis and biological properties of N63-carboxamides of teicoplanin antibiotics. Structure-activity relationships” (J Med Chem, 1989)
In brackets after ≈: the same amount, converted by molar mass.

What was measured:
Format in all cases: functional
Streptococcus pneumoniae = experiment: In vitro minimum inhibitory concentration against Streptococcus pneumoniae UC41
Proteus vulgaris = experiment: In vitro minimum inhibitory concentration against Proteus vulgaris X 19 ATCC 881
Staphylococcus aureus = experiment: In vitro minimum inhibitory concentration against Staphylococcus aureus Tour
Streptococcus pyogenes [1] = experiment: Subcutaneously administration into mice infected with Streptococcus pyogenes C 203; conditions: sc
How it was run: (§1)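 Mice (five per treatment group, five groups) infected intraperitoneally with about 10⁵ cells of Strep. pyogenes C 203, about 100× the LD50. ED50 (mg/kg) was calculated from the percentage of mice surviving at each dose on day 7.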

Enterococcus faecalis = experiment: In vitro minimum inhibitory concentration against Streptococcus faecalis ATCC 7080
Pseudomonas aeruginosa = experiment: In vitro minimum inhibitory concentration against Pseudomonas aeruginosa ATCC 10145
Streptococcus pyogenes [2] = experiment: In vitro minimum inhibitory concentration against Streptococcus pyogenes C 203
[3] = system: Staphylococcus epidermidis; experiment: In vitro minimum inhibitory concentration against Staphylococcus epidermis ATCC 12228
Escherichia coli = experiment: In vitro minimum inhibitory concentration against Escherichia coli SKF 12140
[4] = system: Staphylococcus haemolyticus; experiment: In vitro minimum inhibitory concentration against Staphylococcus hemolyticus 602 cell line; conditions: strain 602
Streptococcus pyogenes [5] = experiment: In vivo effective dose given perorally to mice infected with Streptococcus pyogenes C 203; conditions: po; how it was run: as §1

| MIC (Streptococcus pneumoniae) | MIC (Proteus vulgaris) | MIC (Staphylococcus aureus) | MIC (Enterococcus faecalis) | MIC (Pseudomonas aeruginosa) | MIC (Streptococcus pyogenes [2]) | MIC [3] | MIC (Escherichia coli) | SMILES | ED50 (Streptococcus pyogenes [1]) | MIC [4] | ED50 (Streptococcus pyogenes [5]) |
| --- | --- | --- | --- | --- | --- | --- | --- | --- | --- | --- | --- |
| 0.12 µg/mL (≈ 0.0927 µM) | 64 µg/mL (≈ 49.4 µM) | 0.06 µg/mL (≈ 0.0463 µM) | 0.12 µg/mL (≈ 0.0927 µM) | 64 µg/mL (≈ 49.4 µM) | 0.06 µg/mL (≈ 0.0463 µM) | 0.016 µg/mL (≈ 0.0124 µM) | 8 µg/mL (≈ 6.18 µM) | N[C@H]1C(=O)N[C@@H]2Cc3ccc(c(Cl)c3)Oc3cc4cc(c3O)Oc3ccc(cc3Cl)[C@@H](O)[C@@H]3NC(=O)[C@H](NC(=O)[C@@H]4NC(=O)[C@@H](NC2=O)c2cc(O)cc(c2)Oc2cc1ccc2O)c1ccc(O)c(c1)-c1c(O)cc(O)cc1[C@@H](C(=O)NCCN1CCCC1)NC3=O | 1.6 mg/kg |  |  |
| 0.12 µg/mL (≈ 0.0915 µM) | 128 µg/mL (≈ 97.6 µM) | 0.06 µg/mL (≈ 0.0458 µM) | 0.12 µg/mL (≈ 0.0915 µM) | 64 µg/mL (≈ 48.8 µM) | 0.06 µg/mL (≈ 0.0458 µM) | 0.06 µg/mL (≈ 0.0458 µM) | 8 µg/mL (≈ 6.1 µM) | CN(C)CCCCCNC(=O)[C@H]1NC(=O)[C@H]2NC(=O)[C@H](NC(=O)[C@@H]3NC(=O)[C@H]4NC(=O)[C@@H](Cc5ccc(c(Cl)c5)Oc5cc3cc(c5O)Oc3ccc(cc3Cl)[C@H]2O)NC(=O)[C@H](N)c2ccc(O)c(c2)Oc2cc(O)cc4c2)c2ccc(O)c(c2)-c2c(O)cc(O)cc21 | 0.72 mg/kg | 0.12 µg/mL (≈ 0.0915 µM) |  |
| 0.06 µg/mL (≈ 0.0459 µM) | 64 µg/mL (≈ 49 µM) | 0.12 µg/mL (≈ 0.0918 µM) | 0.12 µg/mL (≈ 0.0918 µM) | 32 µg/mL (≈ 24.5 µM) | 0.06 µg/mL (≈ 0.0459 µM) | 0.06 µg/mL (≈ 0.0459 µM) | 8 µg/mL (≈ 6.12 µM) | N[C@H]1C(=O)N[C@@H]2Cc3ccc(c(Cl)c3)Oc3cc4cc(c3O)Oc3ccc(cc3Cl)[C@@H](O)[C@@H]3NC(=O)[C@H](NC(=O)[C@@H]4NC(=O)[C@@H](NC2=O)c2cc(O)cc(c2)Oc2cc1ccc2O)c1ccc(O)c(c1)-c1c(O)cc(O)cc1[C@@H](C(=O)NC1CN2CCC1CC2)NC3=O (stereo partly specified) | 0.46 mg/kg |  |  |
| 0.12 µg/mL (≈ 0.0915 µM) | 128 µg/mL (≈ 97.6 µM) | 0.06 µg/mL (≈ 0.0458 µM) | 0.12 µg/mL (≈ 0.0915 µM) | 64 µg/mL (≈ 48.8 µM) | 0.12 µg/mL (≈ 0.0915 µM) | 0.016 µg/mL (≈ 0.0122 µM) | 16 µg/mL (≈ 12.2 µM) | N[C@H]1C(=O)N[C@@H]2Cc3ccc(c(Cl)c3)Oc3cc4cc(c3O)Oc3ccc(cc3Cl)[C@@H](O)[C@@H]3NC(=O)[C@H](NC(=O)[C@@H]4NC(=O)[C@@H](NC2=O)c2cc(O)cc(c2)Oc2cc1ccc2O)c1ccc(O)c(c1)-c1c(O)cc(O)cc1[C@@H](C(=O)NCCN1CCOCC1)NC3=O | 2.2 mg/kg |  |  |
| 0.12 µg/mL (≈ 0.0946 µM) | 64 µg/mL (≈ 50.5 µM) | 0.06 µg/mL (≈ 0.0473 µM) | 0.12 µg/mL (≈ 0.0946 µM) | 64 µg/mL (≈ 50.5 µM) | 0.12 µg/mL (≈ 0.0946 µM) | 0.016 µg/mL (≈ 0.0126 µM) | 16 µg/mL (≈ 12.6 µM) | N[C@H]1C(=O)N[C@@H]2Cc3ccc(c(Cl)c3)Oc3cc4cc(c3O)Oc3ccc(cc3Cl)[C@@H](O)[C@@H]3NC(=O)[C@H](NC(=O)[C@@H]4NC(=O)[C@@H](NC2=O)c2cc(O)cc(c2)Oc2cc1ccc2O)c1ccc(O)c(c1)-c1c(O)cc(O)cc1[C@@H](C(=O)N1CCOCC1)NC3=O | 1.02 mg/kg |  |  |
| 0.25 µg/mL (≈ 0.17 µM) | > 128 µg/mL | 0.12 µg/mL (≈ 0.0815 µM) | 0.25 µg/mL (≈ 0.17 µM) | > 128 µg/mL | 0.12 µg/mL (≈ 0.0815 µM) | 0.06 µg/mL (≈ 0.0407 µM) | 64 µg/mL (≈ 43.4 µM) | N[C@H]1C(=O)N[C@@H]2Cc3ccc(c(Cl)c3)Oc3cc4cc(c3O)Oc3ccc(cc3Cl)[C@@H](O)[C@@H]3NC(=O)[C@H](NC(=O)[C@@H]4NC(=O)[C@@H](NC2=O)c2cc(O)cc(c2)Oc2cc1ccc2O)c1ccc(O)c(c1)-c1c(O)cc(O)cc1[C@@H](C(=O)NCCCCCC(=O)N[C@@H]1[C@@H](O)[C@@H](O)[C@@H](CO)O[C@H]1O)NC3=O | 2.9 mg/kg |  |  |
| 0.06 µg/mL (≈ 0.0306 µM) |  | 0.12 µg/mL (≈ 0.0612 µM) | 0.12 µg/mL (≈ 0.0612 µM) |  | 0.06 µg/mL (≈ 0.0306 µM) | 0.12 µg/mL (≈ 0.0612 µM) |  | CCCCC/C=C/CCC(=O)N[C@@H]1[C@H](Oc2c3cc4cc2Oc2ccc(cc2Cl)[C@@H](O[C@@H]2O[C@@H](CO)[C@@H](O)[C@H](O)[C@@H]2NC(C)=O)[C@@H]2NC(=O)[C@H](NC(=O)[C@@H]4NC(=O)[C@H]4NC(=O)[C@@H](Cc5ccc(c(Cl)c5)O3)NC(=O)[C@H](N)c3ccc(O)c(c3)Oc3cc(O)cc4c3)c3ccc(O)c(c3)-c3c(O[C@H]4O[C@H](CO)[C@@H](O)[C@@H](O)[C@@H]4O)cc(O)cc3[C@@H](C(=O)NC3CCNCC3)NC2=O)O[C@@H](CO)[C@@H](O)[C@@H]1O | 0.08 mg/kg | 1 µg/mL (≈ 0.51 µM) | 89.6 mg/kg |
| 0.06 µg/mL (≈ 0.0301 µM) |  | 0.12 µg/mL (≈ 0.0602 µM) | 0.12 µg/mL (≈ 0.0602 µM) |  | 0.06 µg/mL (≈ 0.0301 µM) | 0.12 µg/mL (≈ 0.0602 µM) |  | CCN(CC)CCCNC(=O)[C@H]1NC(=O)[C@H]2NC(=O)[C@H](NC(=O)[C@@H]3NC(=O)[C@H]4NC(=O)[C@@H](Cc5ccc(c(Cl)c5)Oc5cc3cc(c5O[C@@H]3O[C@@H](CO)[C@@H](O)[C@H](O)[C@@H]3NC(=O)CCCCCCC(C)C)Oc3ccc(cc3Cl)[C@H]2O[C@@H]2O[C@@H](CO)[C@@H](O)[C@H](O)[C@@H]2NC(C)=O)NC(=O)[C@H](N)c2ccc(O)c(c2)Oc2cc(O)cc4c2)c2ccc(O)c(c2)-c2c(O[C@H]3O[C@H](CO)[C@@H](O)[C@@H](O)[C@@H]3O)cc(O)cc21 | 0.05 mg/kg | 0.12 µg/mL (≈ 0.0602 µM) | 90 mg/kg |
